Results from paper PMC3609949 (Journal of the American Chemical Society, 2013).
Where a SMILES comes first, the peptide text is derived from it. The star is where a group is joined. X1 = CC[C@@]1(OC(=O)CCCS*)C(=O)OCc2c1cc1n(c2=O)Cc2cc3ccccc3nc2-1

Assay: TEM imaging of self-assembled nanostructures in water
Assay type: physicochemical
Conditions: 50 μM in water, stained with 2% uranyl acetate
In short: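 Negative-stain TEM using 2% aqueous uranyl acetate to enhance contrast. Most stained samples were imaged at 50 μM. Some other images were taken at 1 mM, and one panel is listed at both 50 μM and 100 μM. Filament widths are given as value ± spread.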

SMILES: CC[C@H](C)[C@H](NC(=O)[C@H](CCC(N)=O)NC(=O)[C@@H](NC(=O)CNC(=O)[C@H](CSSCCCC(=O)O[C@]1(CC)C(=O)OCc2c1cc1n(c2=O)Cc2cc3ccccc3nc2-1)NC(C)=O)C(C)C)C(=O)N[C@H](C(=O)N[C@@H](Cc1ccc(O)cc1)C(=O)N[C@@H](CCCCN)C(=O)N[C@@H](CCCCN)C(N)=O)C(C)C [mCPT-buSS-Tau] (Ac-C(X1)GVQIVYKK-NH2; N-terminus and C-terminus assumed)
- width of self-assembled filaments/nanotubes: 6.7 ± 1 nm
